The results in this text go back to ChEMBL document CHEMBL1157314, “Antibacterial, partially acetylated oligorhamnosides from Cleistopholis patens” (2006).

≈ marks a conversion by molar mass, not a printed value. Calls of active or inactive are those of the source. The rule behind the calls is not given here. Some results are limits rather than exact numbers.

Assay [1] relates to Staphylococcus aureus. Put plainly: Antibacterial activity against methicillin-resistant Staphylococcus aureus ATCC 33591 after 24 hrs by broth microdilution method. To be noted: for MIC: ATCC 33591, 24 h. Format: functional. The gist of the method:
(§1)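 Broth microdilution following NCCLS M7-A6 (2003), with inoculum at the recommended densities. Isolates were placed into panel wells with an autoinoculator and grown in cation-adjusted Mueller-Hinton broth at 35°C in ambient air for overnight to 24 h. Panels were read by eye, and the MIC was taken as no visible growth.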

The test system of assay [2] is Staphylococcus aureus. Briefly: Antibacterial activity against methicillin-resistant Staphylococcus aureus 78-13607A after 24 hrs by broth microdilution method. Format: functional. The gist of the method:
as §1
For orientation: Dilution methods test growth across graded concentrations, often in twofold steps.

By MIC is commonly meant the least concentration at which growth counts as inhibited. A higher MIC goes with a need for much substance. As to `CCCCCCCCCCCCO[C@@H]1O[C@@H](C)[C@H](O[C@@H]2O[C@@H](C)[C@H](OC(C)=O)[C@@H](O[C@@H]3O[C@@H](C)[C@H](OC(C)=O)[C@@H](O[C@@H]4O[C@@H](C)[C@H](O)[C@@H](OC(C)=O)[C@H]4O)[C@H]3OC(C)=O)[C@H]2O)[C@@H](O)[C@H]1O`, the MIC is 8 µg/mL (≈ 8.52 µM) against Staphylococcus aureus [1] and 16 µg/mL (≈ 17 µM) with Staphylococcus aureus [2].
With `CCC[C@@H]1C[C@@H](C(=O)N[C@@H]([C@H]2O[C@H](SC)[C@H](O)[C@@H](O)[C@H]2O)[C@H](C)Cl)N(C)C1` [CLINDAMYCIN], the MIC in the assay on Staphylococcus aureus [1] was greater than 8 µg/mL; against Staphylococcus aureus [2] it was 0.12 µg/mL (≈ 0.282 µM).
For `C/C(=C\C(=O)OCCCCCCCCC(=O)O)C[C@@H]1OC[C@H](C[C@@H]2O[C@H]2[C@@H](C)[C@H](C)O)[C@@H](O)[C@H]1O`, the result in the assay with Staphylococcus aureus [1] and with Staphylococcus aureus [2] was Active.
For the compound `CC[C@H]1OC(=O)[C@H](C)[C@@H](O[C@H]2C[C@@](C)(OC)[C@@H](O)[C@H](C)O2)[C@H](C)[C@@H](O[C@@H]2O[C@H](C)C[C@H](N(C)C)[C@H]2O)[C@](C)(O)C[C@@H](C)C(=O)[C@H](C)[C@@H](O)[C@]1(C)O` [ERYTHROMYCIN], the MIC is greater than 8 µg/mL against Staphylococcus aureus [1] and 0.25 µg/mL (≈ 0.341 µM) against Staphylococcus aureus [2].
Consider `CC(=O)NC[C@H]1CN(c2ccc(N3CCOCC3)c(F)c2)C(=O)O1`, for which the outcome with Staphylococcus aureus [1] and in the assay on Staphylococcus aureus [2] was Active.
`O=C(O)c1cn(C2CC2)c2cc(N3CCNCC3)c(F)cc2c1=O` [CIPROFLOXACIN]: the values for the MIC against Staphylococcus aureus [1] and in the assay on Staphylococcus aureus [2] were 0.5 µg/mL (≈ 1.51 µM) and greater than 4 µg/mL, respectively.
